The subject of data set [1] is Rattus norvegicus. The data set is described as follows: Hypolipidemic activity was assessed by measuring alpha-cholesterol in Sprague-Dawley male rats at 50 mg/kg. It is filed as functional. The essentials:
(§1)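 Male Sprague-Dawley rats (185-g mean bodyweight) on a normal diet were dosed orally for 4 consecutive days at 50 mg/kg or 200 mg/kg. They were fasted 18 h, and blood was drawn from the abdominal aorta 24 h after the last dose. Serum total cholesterol, triglycerides (mg/100 mL) and lipoprotein α-cholesterol (% of total cholesterol) were measured. Groups of 10–40 rats were compared with controls by Student's t test.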

In data set [2] the test system is Rattus norvegicus. Nature of the data set: Hypolipidemic activity was assessed by measuring triglycerides in Sprague-Dawley male rats at 50 mg/kg. It is filed as functional. The essentials: as §1
Data set [3] concerns Rattus norvegicus. Nature of the data set: Hypolipidemic activity was assessed by measuring cholesterol in Sprague-Dawley male rats at 50 mg/kg. It is filed as functional. In a few lines: as §1
Data set [4] in a line: Evaluated for the dose that causes 50 % lethality in Sprague-Dawley male rats. The following applies: rat, in vivo. It is filed as ADME, organism-based.
The subject of data set [5] is Rattus norvegicus. Nature of the data set: Hypolipidemic activity was assessed by measuring cholesterol in Sprague-Dawley male rats at 200 mg/kg. It is filed as functional. In a few lines: as §1
Data set [6] can be described thus: Compound was evaluated for the dose that causes […] in Sprague-Dawley male rats. The conditions noted are these: rat, in vivo. It is filed as ADME, organism-based.
Data set [7] deals with Rattus norvegicus. Nature of the data set: Hypolipidemic activity was assessed by measuring triglycerides in Sprague-Dawley male rats at 200 mg/kg. It is filed as functional. The essentials:
as §1

Data set [8] has as its system Rattus norvegicus. Nature of the data set: Hypolipidemic activity was assessed by measuring alpha-cholesterol in Sprague-Dawley male rats at 200 mg/kg. It is filed as functional. The essentials:
as §1

18 molecules from ChEMBL document CHEMBL1122536, “Novel pyrimidine and 1,3,5-triazine hypolipidemic agents” (J Med Chem, 1984) can be followed below.

The structures appear in SMILES notation. Values joined by “and” are separate entries in the source; they are usually repeats but may differ in a detail not shown here. Equal values may be shown once. Bounds are passed on as bounds.

Consider `Cc1cccc(Oc2cc(Cl)nc(OCC(=O)O)n2)c1C`, for which the Alpha-cholesterol with Rattus norvegicus [1] (dose 50 mg/kg) is 74%. Moreover, the Triglycerides in the data set with Rattus norvegicus [2] was determined as 91.1 mg/100 mL. Also, in the data set on Rattus norvegicus [3], the Cholesterol turned out to be 67.1 mg 100ml-1. In data set [4], this molecule had an LD50 of 1210 mg/kg.

The molecule `Cc1cccc(N(C)c2cc(Cl)nc(SCC(=O)O)n2)c1C` showed an Alpha-cholesterol in the data set with Rattus norvegicus [1] (dose 50 mg/kg) of 78.6%. For the same molecule, the Triglycerides in the data set on Rattus norvegicus [2] was less than 46.9 mg/100 mL. The Cholesterol with Rattus norvegicus [3] was 63.5 mg 100ml-1. The LD50 in data set [4] is 1010 mg/kg.

For `Cc1cccc(N(C)c2cc(Cl)nc(N(C)C)n2)c1C`, the Cholesterol in the data set on Rattus norvegicus [5] was found to be 63.2 mg 100ml-1. In data set [6], this molecule yielded an LD50 of less than 2500 mg/kg. Further, the Triglycerides with Rattus norvegicus [7] stood at 89.8 mg/100 mL. The molecule also showed an Alpha-cholesterol with Rattus norvegicus [8] of 90%.

For `Cc1cccc(Nc2nc(Cl)nc(N(C)CC(=O)O)n2)c1C`, in the data set on Rattus norvegicus [5], the Cholesterol is reported as 76.8 mg 100ml-1. The molecule further gave an LD50 in data set [6] of 1220 mg/kg. The molecule further displayed a Triglycerides with Rattus norvegicus [7] of less than 74.6 mg/100 mL. In the data set with Rattus norvegicus [8], this molecule had an Alpha-cholesterol of 79.8%.

In turn, `Cc1cccc(N(C)c2cc(Cl)nc(OCC(=O)O)n2)c1C` showed an Alpha-cholesterol in the data set with Rattus norvegicus [1] (dose 50 mg/kg) of 87.2%. In the data set with Rattus norvegicus [2], this molecule came in with a Triglycerides of less than 80.7 mg/100 mL. This molecule also showed a Cholesterol in the data set with Rattus norvegicus [3] of 66.4 mg 100ml-1. The molecule also came in with an LD50 in data set [4] of 1070 mg/kg.

Turning to `Cc1cccc(Oc2cc(Cl)nc(SCC(=O)O)n2)c1C`, in the data set on Rattus norvegicus [1] (dose 50 mg/kg), the Alpha-cholesterol stood at 77%. Further, the Triglycerides in the data set with Rattus norvegicus [2] was less than 56.4 mg/100 mL. The same molecule registered a Cholesterol in the data set with Rattus norvegicus [3] of less than 67.7 mg 100ml-1. The same molecule showed an LD50 in data set [4] of 1290 mg/kg.

Consider `CN(C)c1cc(Cl)nc(SCC(=O)O)n1`, for which the Alpha-cholesterol with Rattus norvegicus [1] (dose 50 mg/kg) was 81.7% and 72.2%. For the same molecule, in the data set with Rattus norvegicus [3] (50 mg/kg), the Cholesterol is <62.5 mg 100ml-1 and <69.4 mg 100ml-1. Moreover, the LD50 in data set [4] is less than 2500 mg/kg.

With `CN(C)c1nc(N)cc(Cl)n1`, the Cholesterol in the data set on Rattus norvegicus [5] is 71.4 mg 100ml-1. The same molecule registered an LD50 in data set [6] of less than 2500 mg/kg. Further, the Triglycerides in the data set on Rattus norvegicus [7] was less than 89.9 mg/100 mL. In the data set on Rattus norvegicus [8], this molecule came in with an Alpha-cholesterol of less than 87.4%.

As for `Cc1cccc(Nc2nc(Cl)nc(N(C)C)n2)c1C`, the Cholesterol with Rattus norvegicus [5] is listed as 80.8 mg 100ml-1. The molecule also yielded an LD50 in data set [6] of less than 2000 mg/kg. The molecule also had a Triglycerides in the data set on Rattus norvegicus [7] of less than 91.4 mg/100 mL. In addition, the Alpha-cholesterol with Rattus norvegicus [8] is listed as 78.6%.

In turn, `CN(C)c1nc(N)nc(Cl)n1` displayed a Cholesterol in the data set with Rattus norvegicus [5] of less than 105.6 mg 100ml-1. The molecule also registered an LD50 in data set [6] of less than 2000 mg/kg. In addition, the Triglycerides in the data set on Rattus norvegicus [7] is less than 78.2 mg/100 mL. This molecule came in with an Alpha-cholesterol with Rattus norvegicus [8] of 85.4%.

In the data set with Rattus norvegicus [5], `Cc1cccc(N(C)c2cc(Cl)nc(S)n2)c1C` had a Cholesterol of 65.8 mg 100ml-1. Moreover, the LD50 in data set [6] is 1780 mg/kg. Moreover, the Triglycerides with Rattus norvegicus [7] was less than 79.1 mg/100 mL. The same molecule displayed an Alpha-cholesterol with Rattus norvegicus [8] of 74.4%.

On to `CN(C)c1cc(Cl)nc(N(C)C)n1`, for which the Alpha-cholesterol in the data set on Rattus norvegicus [1] (dose 200 mg/kg, in the assay text read “200 mg/kg” for “50 mg/kg”) was found to be 75.7%. Besides, in the data set with Rattus norvegicus [3], the Cholesterol is less than 103.7 mg 100ml-1. The molecule also displayed an LD50 in data set [4] of less than 2500 mg/kg.

In the data set with Rattus norvegicus [1] (dose 50 mg/kg), `Cc1cccc(N(C)c2cc(Cl)nc(NCC(=O)O)n2)c1C` returned an Alpha-cholesterol of 77%. Moreover, the Triglycerides with Rattus norvegicus [2] is less than 50 mg/100 mL. For the same molecule, the Cholesterol with Rattus norvegicus [3] is less than 68.4 mg 100ml-1. For the same molecule, in data set [4], the LD50 stood at 995 mg/kg.

For the molecule `CSc1nc(Cl)cc(Nc2cccc(C)c2C)n1`, in the data set on Rattus norvegicus [1] (dose 50 mg/kg), the Alpha-cholesterol is recorded as 72.3%. Further, in the data set on Rattus norvegicus [2], the Triglycerides was 106 mg/100 mL. The Cholesterol in the data set on Rattus norvegicus [3] is reported as less than 54.2 mg 100ml-1. In addition, the LD50 in data set [4] is 1250 mg/kg.

In turn, `CN(C)c1nc(Cl)nc(N(C)C)n1` yielded an Alpha-cholesterol in the data set on Rattus norvegicus [1] (dose 50 mg/kg) of 70%. For the same molecule, the Cholesterol in the data set on Rattus norvegicus [3] is given as 84.8 mg 100ml-1.

In the case of `Cc1cccc(Nc2cc(Cl)nc(S)n2)c1C`, the Cholesterol with Rattus norvegicus [5] was 76.3 mg 100ml-1. This molecule also showed a Triglycerides with Rattus norvegicus [7] of 95.6 mg/100 mL. In the data set with Rattus norvegicus [8], the Alpha-cholesterol was 73.2%. The molecule further showed an LD50 in data set [4] of 1840 mg/kg.

In the data set with Rattus norvegicus [5], `Cc1cccc(Oc2cc(Cl)nc(N(C)C)n2)c1C` had a Cholesterol of 76.7 mg 100ml-1. The LD50 in data set [6] is less than 2000 mg/kg. Also, the Triglycerides with Rattus norvegicus [7] is 102 mg/100 mL. Besides, the Alpha-cholesterol in the data set with Rattus norvegicus [8] was determined as 72.6%.

In the data set with Rattus norvegicus [1] (dose 50 mg/kg), `CCCCCCCCSc1nc(Cl)cc(Nc2cccc(C)c2C)n1` yielded an Alpha-cholesterol of 67.7%. The same molecule returned a Triglycerides in the data set with Rattus norvegicus [2] of 96.5 mg/100 mL. The same molecule showed a Cholesterol with Rattus norvegicus [3] of 63.2 mg 100ml-1.

For orientation: LD50 means the dose expected to kill half of the subjects tested. Low readings indicate greater toxicity, high ones lower toxicity.
